For orientation: logD means the decadic logarithm of the distribution of all forms, ionised or not, between an organic phase and buffer at a given pH. The term bioavailability denotes dose-corrected exposure relative to a reference, in per cent. Lower therefore signals little systemic uptake. What is called half-life is how long it takes for the measured level to halve. Broadly, the clearance is the volume of plasma or blood freed of the substance per unit of time. A higher clearance goes with a high capacity for elimination. As a reminder, the Cmax is the highest concentration seen after dosing. A word on the AUC(0-t): it is the area under the concentration-time curve up to a stated or last time point. Higher therefore signals high exposure.

These results are taken from ChEMBL document CHEMBL4627393, “Discovery of Potent, Selective, and State-Dependent NaV1.7 Inhibitors with Robust Oral Efficacy in Pain Models: Structure-Activity Relationship and Optimization of Chroman and Indane Aryl Sulfonamides” (J Med Chem, 2020).

A short description of data set [1]: Lipophilicity, log D of the compound. The conditions noted are these: octanol/water. The data set is classed as physicochemical.
The nature of data set [2]: Oral bioavailability in BALB/c mouse at 10 mg/kg measured upto 24 hrs by LC/MS-MS analysis. The class given is ADME, organism-based. The conditions noted are these: in vivo. The procedure, abridged:
(§1)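 Pharmacokinetics were run with an IV dose of 1 mg/kg and a PO dose of 10 mg/kg. Parameters reported were AUClast, Cmax, CL, T1/2, Vss and %F.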

A short description of data set [3]: Half life in BALB/c mouse at 1 mg/kg, iv measured upto 24 hrs by LC/MS-MS analysis. The class given is ADME, organism-based. The conditions noted are these: in vivo.
The nature of data set [4]: Clearance in BALB/c mouse at 1 mg/kg, iv measured upto 24 hrs by LC/MS-MS analysis. The class given is ADME, organism-based. As to conditions: in vivo.
Data set [5] is described as follows: Metabolic stability in mouse liver microsomes assessed as metabolic rate at 1 uM preincubated for 5 mins followed by NADPH addition and measured up to 30 mins by LC/MS-MS analysis. The class given is ADME, Microsome. The conditions noted are these: 0.5 h.
Data set [6] in a line: Cmax in BALB/c mouse at 10 mg/kg, po measured upto 24 hrs by LC/MS-MS analysis. The data set is classed as ADME, organism-based. Set-up: dose 10 mg/kg, route oral. The conditions noted are these: in vivo.
A short description of data set [7]: Metabolic stability in rat liver microsomes assessed as metabolic rate at 1 uM preincubated for 5 mins followed by NADPH addition and measured up to 30 mins by LC/MS-MS analysis. As to conditions: 0.5 h. The data set is classed as ADME, Microsome.
Data set [8] is described as follows: AUClast in BALB/c mouse at 1 mg/kg, iv measured upto 24 hrs by LC/MS-MS analysis. The class given is ADME, organism-based. Set-up: time < 24 hr, dose 1 mg/kg, route intravenous. The conditions noted are these: in vivo.
Data set [9] is described as follows: Cmax in BALB/c mouse at 1 mg/kg, iv measured upto 24 hrs by LC/MS-MS analysis. The data set is classed as ADME, organism-based. Set-up: dose 1 mg/kg, route intravenous. The conditions noted are these: in vivo.
Data set [10] in a line: AUClast in BALB/c mouse at 10 mg/kg, po measured upto 24 hrs by LC/MS-MS analysis. The data set is classed as ADME, organism-based. Set-up: dose 10 mg/kg, time < 24 hr, route oral. As to conditions: in vivo.
Data set [11] can be described thus: Volume of distribution at steady state in BALB/c mouse at 1 mg/kg, iv measured upto 24 hrs by LC/MS-MS analysis. The data set is classed as ADME, organism-based. As to conditions: in vivo, read-out: Vdss. An outline of the steps: as §1
The nature of data set [12]: Metabolic stability in human liver microsomes assessed as metabolic rate at 1 uM preincubated for 5 mins followed by NADPH addition and measured up to 30 mins by LC/MS-MS analysis. The class given is ADME, Microsome. The conditions noted are these: 0.5 h.

Turning to `O=S(=O)(Nc1ncc(F)cn1)c1ccc2c(c1)OCC[C@@H]2c1ccc(C(F)(F)F)cc1N1CCOCC1`, the logD in data set [1] was 2.8.
In data set [1], `CN1CCN(c2cc(C(F)(F)F)ccc2[C@H]2CCOc3cc(S(=O)(=O)Nc4nccs4)ccc32)CC1` had a logD of 2.1.
`O=S(=O)(Nc1ncccn1)c1ccc2c(c1)CC[C@@H]2c1ccc(C(F)(F)F)cc1N1CCOCC1` yielded a logD in data set [1] of 2.9.
Same read-out and setting: the figure for `O=S(=O)(Nc1ncccn1)c1ccc2c(c1)CC[C@@H]2c1ccc(C(F)(F)F)cc1-c1ccc(F)nc1` is 3.2; for `Cn1nccc1-c1cc(C(F)(F)F)ccc1[C@H]1CCOc2cc(S(=O)(=O)Nc3cccc(F)n3)ccc21` it is 3.6; for `Cn1nccc1-c1cc(C(F)(F)F)ccc1[C@H]1CCOc2cc(S(=O)(=O)Nc3cccnn3)ccc21` it is 2.2.
In turn, `Cn1nccc1-c1cc(C(F)(F)F)ccc1[C@H]1CCOc2cc(S(=O)(=O)Nc3ccc(F)cn3)ccc21` showed a logD in data set [1] of 3.8.
Regarding `O=S(=O)(Nc1nccs1)c1ccc2c(c1)OCC[C@@H]2c1ccc(C(F)(F)F)cc1-c1ccc(F)nc1`, the bioavailability in [2] was found to be 95%. The same molecule showed a logD in [1] of 3.2. Also, the half-life in data set [3] was 2.8 h. Further, the clearance in data set [4] was 14 mL/min/kg. Also, the Drug metabolism is on record as 0.04 nmol/min/mg in [5], 0.05 nmol/min/mg in data set [7] and 0.03 nmol/min/mg in data set [12]. Also, the Cmax in data set [6] stood at 4200 nM; in [9] it was 800 nM. Further, the values for the AUC(0-t) at 24 h in data set [8] and in data set [10] were 2 µM·h and 19 µM·h, respectively. Also, in data set [11], the Vd came out at 2.9 L/kg.
`O=S(=O)(Nc1ncc(F)cn1)c1ccc2c(c1)OCC[C@@H]2c1ccc(C(F)(F)F)cc1-c1ccc(F)cn1` showed a logD in [1] of 3.
`O=S(=O)(Nc1nccs1)c1ccc2c(c1)OCC[C@@H]2c1ccc(C(F)(F)F)cc1-c1nccs1`: the logD in data set [1] came to 3.3.
Same read-out and setting: under `O=S(=O)(Nc1ccncn1)c1ccc2c(c1)OCC[C@@H]2c1ccc(C(F)(F)F)cc1-c1ccc(F)cn1` stands 3; under `O=S(=O)(Nc1nccs1)c1ccc2c(c1)OCC[C@H]2c1ccc(C(F)(F)F)cc1-c1nccs1`, 3.3; under `Cc1nc(-c2cc(C(F)(F)F)ccc2[C@@H]2CCOc3cc(S(=O)(=O)Nc4nccs4)ccc32)co1`, 2.9.
The same measure, in the same setting: the figure for `O=S(=O)(Nc1nccs1)c1ccc2c(c1)OCC[C@@H]2c1ccc(C(F)(F)F)cc1-c1ccc(F)cc1` is 4.5; for `Cc1nc(-c2cc(C(F)(F)F)ccc2[C@H]2CCOc3cc(S(=O)(=O)Nc4ncccn4)ccc32)co1` it is 2.8.
Same read-out and setting: under `Cc1ccc(-c2cc(C(F)(F)F)ccc2[C@H]2CCOc3cc(S(=O)(=O)Nc4ncc(F)cn4)ccc32)cn1` stands 2.5; under `Cn1nccc1-c1cc(C(F)(F)F)ccc1[C@@H]1CCOc2cc(S(=O)(=O)Nc3nccs3)ccc21`, 2.2.
With `Cc1nc(-c2cc(C(F)(F)F)ccc2[C@H]2CCOc3cc(S(=O)(=O)Nc4nccs4)ccc32)co1`, the logD in [1] was 2.9.
Still for that read-out and setting: under `O=C1COCCN1c1cc(C(F)(F)F)ccc1[C@H]1CCOc2cc(S(=O)(=O)Nc3nccs3)ccc21` stands 1.8; under `Cc1ccc(-c2cc(C(F)(F)F)ccc2[C@H]2CCOc3cc(S(=O)(=O)Nc4cccc(F)n4)ccc32)cn1`, 3.7.
Still for that read-out and setting: under `Cc1nc(-c2cc(C(F)(F)F)ccc2[C@H]2CCOc3cc(S(=O)(=O)Nc4cccc(F)n4)ccc32)co1` stands 4; under `Cn1nccc1-c1cc(C(F)(F)F)ccc1[C@H]1CCOc2cc(S(=O)(=O)Nc3cc(F)ccn3)ccc21`, 3.2.
On the same count and under the same terms, under `O=S(=O)(Nc1ccncn1)c1ccc2c(c1)OCC[C@@H]2c1ccc(C(F)(F)F)cc1-c1ccc(F)nc1` stands 2.3; under `Cc1ccc(-c2cc(C(F)(F)F)ccc2[C@H]2CCOc3cc(S(=O)(=O)Nc4ccncn4)ccc32)cn1`, 3; under `Cn1nccc1-c1cc(C(F)(F)F)ccc1[C@H]1CCOc2cc(S(=O)(=O)Nc3ncc(F)cn3)ccc21`, 2.5.
`O=S(=O)(Nc1nccs1)c1ccc2c(c1)OCC[C@@H]2c1ccc(C(F)(F)F)cc1-c1ccc(F)cn1`: the logD in data set [1] amounted to 3.5.
On the same count and under the same terms, the figure for `O=C1OCCN1c1cc(C(F)(F)F)ccc1[C@H]1CCOc2cc(S(=O)(=O)Nc3nccs3)ccc21` is 2.1; for `O=S(=O)(Nc1cccc(F)n1)c1ccc2c(c1)OCC[C@@H]2c1ccc(C(F)(F)F)cc1N1CCOCC1` it is 4.1.
`O=S(=O)(Nc1nccs1)c1ccc2c(c1)OCC[C@@H]2c1ccc(C(F)(F)F)cc1-n1ccnn1` returned a bioavailability in data set [2] of 79%. In data set [1], this molecule registered a logD of 2.3. This molecule also gave a half-life in [3] of 0.4 h. This molecule also yielded a clearance in data set [4] of 37 mL/min/kg. For the same molecule, the Drug metabolism in data set [5], in [7] and in data set [12] was 0.02 nmol/min/mg in each case. Moreover, the figures for the Cmax in data set [6] and in [9] were 3000 nM and 2200 nM, respectively. Besides, the AUC(0-t) at 24 h in data set [8] is 0.9 µM·h; in [10], 7.1 µM·h. Besides, the Vd in [11] came out at 1 L/kg.
In data set [1], `O=S1(=O)CCN(c2cc(C(F)(F)F)ccc2[C@H]2CCOc3cc(S(=O)(=O)Nc4nccs4)ccc32)CC1` came in with a logD of 2.5.
The same measure, in the same setting: the figure for `O=S(=O)(Nc1nccs1)c1ccc2c(c1)OCC[C@H]2c1ccc(C(F)(F)F)cc1-n1ccnn1` is 2.3; for `O=S(=O)(Nc1ncc(F)cn1)c1ccc2c(c1)OCC[C@@H]2c1ccc(C(F)(F)F)cc1-c1ccc(F)nc1` it is 2.9; for `O=S(=O)(Nc1ncccn1)c1ccc2c(c1)OCC[C@@H]2c1ccc(C(F)(F)F)cc1-c1ccc(F)cn1` it is 2.9.
Still for that read-out and setting: the figure for `Cc1nc(-c2cc(C(F)(F)F)ccc2[C@H]2CCOc3cc(S(=O)(=O)Nc4ncc(F)cn4)ccc32)co1` is 2.8.
The same measure, in the same setting: under `Cc1ccc(-c2cc(C(F)(F)F)ccc2[C@H]2CCc3cc(S(=O)(=O)Nc4ncccn4)ccc32)cn1` stands 2.8; under `Cn1nccc1-c1cc(C(F)(F)F)ccc1[C@H]1CCOc2cc(S(=O)(=O)Nc3cnccn3)ccc21`, 1.8.
Take `Cn1nccc1-c1cc(C(F)(F)F)ccc1[C@H]1CCOc2cc(S(=O)(=O)Nc3nccs3)ccc21`: in [2], the bioavailability was found to be 68%. In data set [1], the log distribution coefficient (logD) stood at 2.2. The half-life in data set [3] is 2 h. The molecule further returned a clearance in [4] of 14 mL/min/kg. For the same molecule, the Drug metabolism is recorded as 0.1 nmol/min/mg in data set [5], 0.04 nmol/min/mg in data set [7] and 0.05 nmol/min/mg in data set [12]. For the same molecule, the maximum concentration (Cmax) stood at 6000 nM in [6] and 1300 nM in [9]. In addition, the exposure AUC(0-t) at 24 h in data set [8] is 2.2 µM·h; in data set [10], 15 µM·h. Also, in [11], the Vd was 2.2 L/kg.
`O=S(=O)(Nc1nccs1)c1ccc2c(c1)OCC[C@H]2c1ccc(C(F)(F)F)cc1-c1ccc(F)cc1` came in with a logD in [1] of 4.5.
Turning to `O=S(=O)(Nc1ccncn1)c1ccc2c(c1)OCC[C@@H]2c1ccc(C(F)(F)F)cc1N1CCOCC1`, in data set [1], the logD worked out at 2.
With `Cn1nccc1-c1cc(C(F)(F)F)ccc1[C@H]1CCOc2cc(S(=O)(=O)Nc3ccncn3)ccc21`, the logD in [1] amounted to 1.8.
The same measure, in the same setting: under `O=S(=O)(Nc1nccs1)c1ccc2c(c1)OCC[C@@H]2c1ccc(C(F)(F)F)cc1N1CCNCC1` stands 1.4.
